Measured values published in ChEMBL document CHEMBL5705885, “CYT387, a selective JAK1/JAK2 inhibitor: in vitro assessment of kinase selectivity and preclinical studies using cell lines and primary cells from polycythemia vera patients” (Leukemia, 2009).

Experiments:
[1] = molecular target: Serine/threonine-protein kinase D3 (Homo sapiens) (UniProt O94806); details: dose 100.0 nM
[2] = molecular target: Mitogen-activated protein kinase 3 (Homo sapiens, UniProt P27361); assay: Inhibition of MAPK3 (unknown origin)
[3] = molecular target: AMP-activated protein kinase (AMPK) alpha-1/beta-1/gamma-1 (Homo sapiens) (UniProt P54619+Q9Y478+Q13131); details: dose 100.0 nM
[4] = molecular target: Serine/threonine-protein kinase D2 (Homo sapiens, UniProt Q9BZL6); assay: Inhibition of PRKD2 (unknown origin)
[5] = molecular target: Cyclin-dependent kinase 1/cyclin B1 (Homo sapiens, UniProt P06493); assay: Inhibition of CDK1/cyclin B (unknown origin); assay type: protein-complex assay
[6] = molecular target: Serine/threonine-protein kinase 26 (Homo sapiens, UniProt Q9P289); details: dose 100.0 nM
[7] = molecular target: Serine/threonine-protein kinase Nek9 (Homo sapiens) (UniProt Q8TD19); details: dose 100.0 nM
[8] = molecular target: Mitogen-activated protein kinase 1 (Homo sapiens, UniProt P28482); details: dose 100.0 nM
[9] = molecular target: Mitogen-activated protein kinase kinase kinase 8 (Homo sapiens, UniProt P41279); assay: Inhibition of MAP3K8 (unknown origin)
[10] = molecular target: Rhodopsin kinase GRK7 (Homo sapiens, UniProt Q8WTQ7); assay: Inhibition of GRK7 (unknown origin)
[11] = molecular target: Aurora kinase C (Homo sapiens, UniProt Q9UQB9); assay: Inhibition of AURKC (unknown origin)
[12] = molecular target: Serine/threonine-protein kinase BRSK1 (Homo sapiens, UniProt Q8TDC3); assay: Inhibition of BRSK1 (unknown origin)
[13] = molecular target: Calcium/calmodulin-dependent protein kinase type II subunit alpha (Homo sapiens, UniProt Q9UQM7); assay: Inhibition of CAMK2 alpha (unknown origin)
[14] = molecular target: Ribosomal protein S6 kinase beta-1 (Homo sapiens, UniProt P23443); assay: Inhibition of RPS6KB1 (unknown origin)
[15] = molecular target: BDNF/NT-3 growth factors receptor (Homo sapiens, UniProt Q16620); details: dose 100.0 nM
[16] = molecular target: T1, Serine/threonine-protein kinase PLK3 (Homo sapiens, UniProt Q9H4B4); assay: Inhibition of PLK3 (unknown origin)
Target sequence in this assay (Q9H4B4 whole entry): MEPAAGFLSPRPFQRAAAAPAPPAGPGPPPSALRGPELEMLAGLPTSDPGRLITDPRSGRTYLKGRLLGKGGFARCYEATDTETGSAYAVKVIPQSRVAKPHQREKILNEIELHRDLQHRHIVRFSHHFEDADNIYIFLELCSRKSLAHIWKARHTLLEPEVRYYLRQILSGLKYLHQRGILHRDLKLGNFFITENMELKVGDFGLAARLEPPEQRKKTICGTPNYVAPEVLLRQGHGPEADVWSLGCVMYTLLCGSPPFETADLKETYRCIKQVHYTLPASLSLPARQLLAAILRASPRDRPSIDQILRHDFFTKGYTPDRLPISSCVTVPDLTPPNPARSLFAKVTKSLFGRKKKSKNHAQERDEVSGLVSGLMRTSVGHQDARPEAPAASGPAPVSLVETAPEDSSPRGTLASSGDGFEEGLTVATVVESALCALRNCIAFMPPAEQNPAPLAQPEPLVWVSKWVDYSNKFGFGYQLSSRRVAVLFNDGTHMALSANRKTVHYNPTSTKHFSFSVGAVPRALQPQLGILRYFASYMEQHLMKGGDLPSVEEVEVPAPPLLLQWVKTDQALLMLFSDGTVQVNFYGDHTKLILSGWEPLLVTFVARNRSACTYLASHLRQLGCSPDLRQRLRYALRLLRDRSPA

[17] = tested on: K562; assay: Antiproliferative activity against human K562 cells measured after 72 hrs by Alamar blue staining based analysis; assay type: functional, cell-based; details: K562, 72 h
How it was run: (§1)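 Cells were exposed for 72 h at 37 °C under 5% CO2 to compound made up as DMSO stock and diluted in culture medium. Proliferation was then read by Alamar Blue.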

[18] = molecular target: Muscle, skeletal receptor tyrosine-protein kinase (Homo sapiens, UniProt O15146); assay: Inhibition of MUSK (unknown origin)
[19] = molecular target: Tyrosine-protein kinase ITK/TSK (Homo sapiens, UniProt Q08881); assay: Inhibition of ITK (unknown origin)
[20] = molecular target: Homeodomain-interacting protein kinase 1 (Homo sapiens, UniProt Q86Z02); details: dose 100.0 nM
[21] = molecular target: Activin receptor type-1B (Homo sapiens, UniProt P36896); assay: Inhibition of ACVR1B (unknown origin)
[22] = molecular target: T1, Serine/threonine-protein kinase PLK3; details: dose 100.0 nM
Target sequence in this assay (Q9H4B4 whole entry, looked up): as the sequence (Q9H4B4 whole entry) above

[23] = molecular target: Insulin-like growth factor 1 receptor (Homo sapiens, UniProt P08069); assay: Inhibition of IGF1R (unknown origin)
[24] = molecular target: Serine/threonine-protein kinase B-raf (Homo sapiens, UniProt P15056); assay: Inhibition of BRAF (unknown origin)
[25] = molecular target: Ephrin type-A receptor 3 (Homo sapiens, UniProt P29320); assay: Inhibition of EPHA3 (unknown origin)
[26] = molecular target: RAC-alpha serine/threonine-protein kinase (Homo sapiens, UniProt P31749); assay: Inhibition of AKT1 (unknown origin)
[27] = molecular target: Serine/threonine-protein kinase Sgk1 (Homo sapiens) (UniProt O00141); details: dose 100.0 nM
[28] = molecular target: Serine/threonine-protein kinase D2 (Homo sapiens) (UniProt Q9BZL6); details: dose 100.0 nM
[29] = molecular target: Mitogen-activated protein kinase kinase kinase kinase 2 (Homo sapiens, UniProt Q12851); assay: Inhibition of MAP4K2 (unknown origin)
[30] = molecular target: Serine/threonine-protein kinase Nek2 (Homo sapiens, UniProt P51955); assay: Inhibition of NEK2 (unknown origin)
[31] = molecular target: Mitogen-activated protein kinase 14 (Homo sapiens, UniProt Q16539); assay: Inhibition of MAPK14 (unknown origin)
[32] = molecular target: Proto-oncogene tyrosine-protein kinase ROS (Homo sapiens, UniProt P08922); details: dose 100.0 nM
[33] = molecular target: Platelet-derived growth factor receptor alpha (Homo sapiens, UniProt P16234); details: dose 100.0 nM
[34] = molecular target: Ephrin type-A receptor 1 (Homo sapiens, UniProt P21709); assay: Inhibition of EPHA1 (unknown origin)
[35] = tested on: BaF3; assay: Antiproliferative activity against mouse BaF3 cells harboring TEL-JAK2 measured after 72 hrs by Alamar blue staining based analysis; assay type: functional, cell-based; details: BaF3, 72 h
How it was run: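 Murine Ba/F3 cells carrying TEL/JAK2 or TEL/JAK3 fusions, grown in DMEM with 10% fetal calf serum. Compound stocks in DMSO were diluted in culture medium. Proliferation was read by Alamar Blue after 72 h incubation at 37 °C under 5% CO2.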

[36] = molecular target: Serine/threonine-protein kinase Chk1 (Homo sapiens, UniProt O14757); assay: Inhibition of CHEK1 (unknown origin)
[37] = molecular target: Cyclin-dependent kinase 5/CDK5 activator 1 (Homo sapiens, UniProt Q00535); assay: Inhibition of CDK5/p35 (unknown origin); assay type: protein-complex assay
[38] = molecular target: Dual specificity protein kinase CLK1 (Homo sapiens, UniProt P49759); details: dose 100.0 nM
[39] = molecular target: Serine/threonine-protein kinase Sgk1 (Homo sapiens, UniProt O00141); assay: Inhibition of SGK (unknown origin)
[40] = tested on: MV4-11; assay: Antiproliferative activity against human MV4-11 cells measured after 72 hrs by Alamar blue staining based analysis; assay type: functional, cell-based; details: MV4-11, 72 h
How it was run: as §1

[41] = molecular target: Activin receptor type-1B (Homo sapiens) (UniProt P36896); details: dose 100.0 nM
[42] = molecular target: Tyrosine-protein kinase JAK1 (Homo sapiens) (UniProt P23458); details: dose 100.0 nM

Sequence of Serine/threonine-protein kinase 26 (Q9P289 2-416 limits assumed): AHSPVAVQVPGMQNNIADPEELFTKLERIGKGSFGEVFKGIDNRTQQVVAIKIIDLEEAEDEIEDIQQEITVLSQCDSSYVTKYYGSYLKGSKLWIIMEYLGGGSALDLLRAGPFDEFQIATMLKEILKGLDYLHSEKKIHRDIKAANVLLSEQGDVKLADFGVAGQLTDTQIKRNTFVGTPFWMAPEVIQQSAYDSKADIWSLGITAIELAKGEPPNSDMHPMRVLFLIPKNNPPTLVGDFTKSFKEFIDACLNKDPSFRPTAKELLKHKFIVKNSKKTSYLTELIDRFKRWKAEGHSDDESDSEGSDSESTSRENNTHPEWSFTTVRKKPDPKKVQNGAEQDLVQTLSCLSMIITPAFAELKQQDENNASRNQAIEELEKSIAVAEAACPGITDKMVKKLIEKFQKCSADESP
Sequence of Mitogen-activated protein kinase 1 (P28482 whole entry): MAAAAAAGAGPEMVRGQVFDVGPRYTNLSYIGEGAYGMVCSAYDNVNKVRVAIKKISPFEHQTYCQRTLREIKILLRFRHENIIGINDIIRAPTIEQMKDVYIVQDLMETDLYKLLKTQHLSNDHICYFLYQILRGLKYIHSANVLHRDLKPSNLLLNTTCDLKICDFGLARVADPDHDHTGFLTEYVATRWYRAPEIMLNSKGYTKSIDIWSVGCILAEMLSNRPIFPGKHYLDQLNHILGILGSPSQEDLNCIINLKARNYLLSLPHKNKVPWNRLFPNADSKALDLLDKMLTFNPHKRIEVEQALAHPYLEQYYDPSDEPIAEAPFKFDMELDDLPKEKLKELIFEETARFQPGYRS
Sequence of Muscle, skeletal receptor tyrosine-protein kinase (O15146 whole entry): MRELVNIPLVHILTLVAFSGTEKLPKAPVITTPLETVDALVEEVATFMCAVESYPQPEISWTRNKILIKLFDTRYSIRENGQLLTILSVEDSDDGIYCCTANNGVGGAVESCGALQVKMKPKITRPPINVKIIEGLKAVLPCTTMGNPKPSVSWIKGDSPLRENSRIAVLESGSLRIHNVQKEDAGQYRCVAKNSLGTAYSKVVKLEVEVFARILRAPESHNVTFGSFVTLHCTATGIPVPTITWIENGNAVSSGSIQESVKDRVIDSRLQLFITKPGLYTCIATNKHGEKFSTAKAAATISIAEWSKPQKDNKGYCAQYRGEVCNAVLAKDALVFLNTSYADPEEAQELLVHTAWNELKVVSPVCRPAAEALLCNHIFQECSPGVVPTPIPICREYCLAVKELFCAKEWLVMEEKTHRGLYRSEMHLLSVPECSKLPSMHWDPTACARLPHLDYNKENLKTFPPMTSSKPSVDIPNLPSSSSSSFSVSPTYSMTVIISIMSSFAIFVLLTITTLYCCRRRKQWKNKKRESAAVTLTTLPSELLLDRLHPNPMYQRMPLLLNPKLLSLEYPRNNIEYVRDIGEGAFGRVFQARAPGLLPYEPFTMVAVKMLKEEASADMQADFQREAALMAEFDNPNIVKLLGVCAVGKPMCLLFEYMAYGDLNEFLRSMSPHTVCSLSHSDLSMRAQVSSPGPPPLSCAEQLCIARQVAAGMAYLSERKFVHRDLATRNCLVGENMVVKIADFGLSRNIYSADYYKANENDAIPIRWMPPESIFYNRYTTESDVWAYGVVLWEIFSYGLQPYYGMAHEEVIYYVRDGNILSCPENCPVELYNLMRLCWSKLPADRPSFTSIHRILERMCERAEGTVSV
Sequence of Dual specificity protein kinase CLK1 (P49759 whole entry, looked up): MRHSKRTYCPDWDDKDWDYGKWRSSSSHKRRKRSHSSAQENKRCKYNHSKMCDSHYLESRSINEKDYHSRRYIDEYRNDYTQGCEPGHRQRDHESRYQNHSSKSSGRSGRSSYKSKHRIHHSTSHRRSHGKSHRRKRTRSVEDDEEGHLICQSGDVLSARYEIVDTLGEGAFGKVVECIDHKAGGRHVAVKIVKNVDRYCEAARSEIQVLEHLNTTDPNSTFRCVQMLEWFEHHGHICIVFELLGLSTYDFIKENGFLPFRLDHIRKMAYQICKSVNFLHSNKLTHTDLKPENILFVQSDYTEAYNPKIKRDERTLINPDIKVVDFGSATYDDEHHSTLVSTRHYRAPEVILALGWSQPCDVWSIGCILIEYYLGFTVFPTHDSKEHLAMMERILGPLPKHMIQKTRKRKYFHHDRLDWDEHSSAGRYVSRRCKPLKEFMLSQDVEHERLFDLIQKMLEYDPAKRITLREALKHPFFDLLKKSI
Sequence of Mitogen-activated protein kinase 14 (Q16539 whole entry): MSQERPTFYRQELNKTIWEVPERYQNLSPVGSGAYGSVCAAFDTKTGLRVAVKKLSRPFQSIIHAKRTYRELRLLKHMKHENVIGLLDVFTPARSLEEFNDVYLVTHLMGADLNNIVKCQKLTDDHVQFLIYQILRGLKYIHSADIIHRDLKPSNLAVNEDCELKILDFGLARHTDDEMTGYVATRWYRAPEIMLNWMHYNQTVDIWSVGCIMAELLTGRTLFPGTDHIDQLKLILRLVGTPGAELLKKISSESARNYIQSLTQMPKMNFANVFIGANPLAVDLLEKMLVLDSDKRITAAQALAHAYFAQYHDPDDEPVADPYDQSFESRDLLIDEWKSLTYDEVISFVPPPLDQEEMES
Sequence of Calcium/calmodulin-dependent protein kinase type II subunit alpha (Q9UQM7 whole entry): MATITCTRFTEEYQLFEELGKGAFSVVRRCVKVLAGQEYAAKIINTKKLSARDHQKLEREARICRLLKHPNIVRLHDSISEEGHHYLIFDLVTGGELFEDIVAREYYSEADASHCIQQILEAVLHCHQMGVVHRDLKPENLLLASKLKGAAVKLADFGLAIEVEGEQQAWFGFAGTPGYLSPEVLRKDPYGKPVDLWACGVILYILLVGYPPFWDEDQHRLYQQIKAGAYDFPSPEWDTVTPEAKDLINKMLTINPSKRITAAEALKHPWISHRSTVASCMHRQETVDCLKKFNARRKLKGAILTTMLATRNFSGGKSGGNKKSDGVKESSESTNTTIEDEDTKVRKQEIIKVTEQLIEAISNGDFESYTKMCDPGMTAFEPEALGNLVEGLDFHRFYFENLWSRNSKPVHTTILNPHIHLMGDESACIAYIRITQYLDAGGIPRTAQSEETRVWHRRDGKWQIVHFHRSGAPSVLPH
Sequence of Ephrin type-A receptor 1 (P21709 whole entry): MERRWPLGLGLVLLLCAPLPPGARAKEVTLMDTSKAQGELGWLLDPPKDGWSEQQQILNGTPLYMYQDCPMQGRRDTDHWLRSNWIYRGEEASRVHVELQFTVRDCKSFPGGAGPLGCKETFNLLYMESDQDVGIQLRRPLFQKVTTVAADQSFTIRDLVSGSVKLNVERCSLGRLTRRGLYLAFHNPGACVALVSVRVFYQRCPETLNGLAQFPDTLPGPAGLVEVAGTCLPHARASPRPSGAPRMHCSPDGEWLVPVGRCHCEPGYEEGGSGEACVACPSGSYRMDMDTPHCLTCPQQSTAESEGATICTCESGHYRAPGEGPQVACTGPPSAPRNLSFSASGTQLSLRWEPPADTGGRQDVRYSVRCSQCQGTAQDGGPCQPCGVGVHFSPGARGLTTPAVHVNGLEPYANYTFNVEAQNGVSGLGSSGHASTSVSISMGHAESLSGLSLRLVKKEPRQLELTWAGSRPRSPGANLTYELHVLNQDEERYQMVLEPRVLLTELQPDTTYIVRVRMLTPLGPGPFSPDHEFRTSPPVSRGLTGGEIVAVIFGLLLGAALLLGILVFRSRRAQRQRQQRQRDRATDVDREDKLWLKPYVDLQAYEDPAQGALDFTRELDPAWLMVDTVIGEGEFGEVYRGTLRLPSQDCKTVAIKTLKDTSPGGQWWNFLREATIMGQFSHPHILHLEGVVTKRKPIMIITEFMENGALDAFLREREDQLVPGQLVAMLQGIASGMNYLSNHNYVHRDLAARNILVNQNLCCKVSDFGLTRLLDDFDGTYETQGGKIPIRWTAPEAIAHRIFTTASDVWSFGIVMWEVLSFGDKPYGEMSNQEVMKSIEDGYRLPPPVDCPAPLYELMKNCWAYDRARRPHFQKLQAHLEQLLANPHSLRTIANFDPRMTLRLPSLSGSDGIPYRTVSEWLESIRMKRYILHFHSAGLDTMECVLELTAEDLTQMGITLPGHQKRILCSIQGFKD
Sequence of Aurora kinase C (Q9UQB9 whole entry): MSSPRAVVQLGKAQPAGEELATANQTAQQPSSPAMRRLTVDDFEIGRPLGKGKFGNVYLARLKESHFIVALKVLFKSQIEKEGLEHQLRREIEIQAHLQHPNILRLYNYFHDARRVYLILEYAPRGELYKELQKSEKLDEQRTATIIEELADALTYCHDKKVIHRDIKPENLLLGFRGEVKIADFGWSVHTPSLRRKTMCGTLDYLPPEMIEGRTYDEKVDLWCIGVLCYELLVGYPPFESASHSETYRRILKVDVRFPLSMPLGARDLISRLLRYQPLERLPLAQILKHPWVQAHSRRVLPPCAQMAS

inhibition [1]: > 50%
IC50 [2]: > 1000 nM
inhibition [3]: < 50%
IC50 [4]: < 1000 nM
IC50 [5]: < 1000 nM
inhibition [6]: < 50%
inhibition [8]: < 50%
IC50 [9]: < 1000 nM
IC50 [10]: > 1000 nM
IC50 [11]: < 1000 nM
IC50 [12]: < 1000 nM
IC50 [13]: > 1000 nM
IC50 [14]: < 1000 nM
inhibition [15]: < 50%
IC50 [16]: < 1000 nM
IC50 [17]: 58000 nM
IC50 [18]: < 1000 nM
IC50 [19]: > 1000 nM
inhibition [20]: < 50%
IC50 [21]: < 1000 nM
inhibition [22]: < 50%
IC50 [23]: > 1000 nM
IC50 [24]: < 1000 nM
IC50 [25]: > 1000 nM
IC50 [26]: > 1000 nM
inhibition [27]: < 50%
inhibition [28]: < 50%
IC50 [29]: < 1000 nM
IC50 [30]: > 1000 nM
IC50 [31]: > 1000 nM
inhibition [32]: < 50%
inhibition [33]: < 50%
IC50 [34]: > 1000 nM
IC50 [35]: 724 nM
IC50 [36]: > 1000 nM
IC50 [37]: < 1000 nM
inhibition [38]: < 50%
IC50 [39]: < 1000 nM
IC50 [40]: 3000 nM
inhibition [41]: < 50%
inhibition [42]: > 50%
SMILES: N#CCNC(=O)c1ccc(-c2ccnc(Nc3ccc(N4CCOCC4)cc3)n2)cc1 [MOMELOTINIB]
inhibition [7]: < 50%
